Laboratory results from the M2OR odorant receptor database.
Residue numbers refer to the chain shown, from its start.

Key:
Details in all cases: stereoisomer not certain
OR1F12P (Homo sapiens) = biological target: T1, OR1F12P (Homo sapiens) (UniProt Q8NHA8)
T1 sequence (whole entry): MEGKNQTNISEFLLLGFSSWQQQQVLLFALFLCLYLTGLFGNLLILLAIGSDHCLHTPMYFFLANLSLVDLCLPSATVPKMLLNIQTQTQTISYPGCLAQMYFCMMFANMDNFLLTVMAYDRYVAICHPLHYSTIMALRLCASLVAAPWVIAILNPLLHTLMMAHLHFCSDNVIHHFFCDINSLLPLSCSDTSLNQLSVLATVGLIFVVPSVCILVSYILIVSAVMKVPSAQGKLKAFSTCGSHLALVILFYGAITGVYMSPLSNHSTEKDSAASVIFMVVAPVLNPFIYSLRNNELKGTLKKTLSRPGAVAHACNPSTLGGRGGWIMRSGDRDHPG
Procedure, shortened: (§1)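 Assay methods differ from source to source, frequently being transient luciferase assays in mammalian cell lines. For each receptor–molecule pair, the label responsive (active) applies when the original authors judged the measured signal statistically different from baseline, and non-responsive (inactive) applies otherwise.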

OR1F1 = test system: T2, OR1F1
T2 sequence (whole entry): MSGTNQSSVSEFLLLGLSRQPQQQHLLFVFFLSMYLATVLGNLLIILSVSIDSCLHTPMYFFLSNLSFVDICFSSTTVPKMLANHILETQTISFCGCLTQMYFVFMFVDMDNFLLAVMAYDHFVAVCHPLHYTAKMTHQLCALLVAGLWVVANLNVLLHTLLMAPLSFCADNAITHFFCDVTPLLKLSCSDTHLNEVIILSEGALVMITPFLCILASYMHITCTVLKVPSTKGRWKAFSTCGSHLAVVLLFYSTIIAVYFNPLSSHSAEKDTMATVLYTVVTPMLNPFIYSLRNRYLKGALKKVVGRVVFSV
Procedure, shortened: as §1

OR1G1 (Homo sapiens) = biological target: T3, OR1G1 (Homo sapiens) (UniProt P47890)
T3 sequence (whole entry): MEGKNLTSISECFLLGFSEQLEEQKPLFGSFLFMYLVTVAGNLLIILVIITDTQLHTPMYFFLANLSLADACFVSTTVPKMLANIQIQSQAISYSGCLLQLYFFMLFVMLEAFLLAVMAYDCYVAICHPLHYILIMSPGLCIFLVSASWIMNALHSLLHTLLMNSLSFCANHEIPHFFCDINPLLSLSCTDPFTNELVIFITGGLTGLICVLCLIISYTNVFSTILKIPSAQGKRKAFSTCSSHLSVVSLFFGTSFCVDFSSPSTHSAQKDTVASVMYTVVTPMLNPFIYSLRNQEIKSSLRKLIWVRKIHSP
Procedure, shortened: as §1

OR1I1 (Homo sapiens) = biological target: T4, OR1I1 (Homo sapiens) (UniProt O60431)
T4 sequence (whole entry): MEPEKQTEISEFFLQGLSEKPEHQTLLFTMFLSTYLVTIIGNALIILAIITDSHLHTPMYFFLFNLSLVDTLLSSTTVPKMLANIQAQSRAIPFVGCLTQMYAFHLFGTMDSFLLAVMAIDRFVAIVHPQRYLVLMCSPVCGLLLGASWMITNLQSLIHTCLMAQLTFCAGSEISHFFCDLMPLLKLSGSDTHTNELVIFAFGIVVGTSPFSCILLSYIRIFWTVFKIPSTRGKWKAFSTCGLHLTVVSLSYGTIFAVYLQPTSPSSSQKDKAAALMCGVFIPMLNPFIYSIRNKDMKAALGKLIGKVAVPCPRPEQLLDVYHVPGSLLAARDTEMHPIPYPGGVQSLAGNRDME
Procedure, shortened: as §1

OR1J1 (Homo sapiens) = biological target: T5, OR1J1 (Homo sapiens) (UniProt Q8NGS3)
T5 sequence (whole entry): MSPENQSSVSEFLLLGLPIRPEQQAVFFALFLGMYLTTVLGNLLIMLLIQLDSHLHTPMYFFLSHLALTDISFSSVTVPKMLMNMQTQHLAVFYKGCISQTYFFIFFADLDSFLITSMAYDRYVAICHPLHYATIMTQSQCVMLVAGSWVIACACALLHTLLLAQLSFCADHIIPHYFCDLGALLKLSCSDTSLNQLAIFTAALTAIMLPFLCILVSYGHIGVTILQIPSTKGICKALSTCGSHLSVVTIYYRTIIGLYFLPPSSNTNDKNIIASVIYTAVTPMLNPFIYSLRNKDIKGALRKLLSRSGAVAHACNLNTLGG
Procedure, shortened: as §1

OR1J2 (Homo sapiens) = biological target: T6, OR1J2 (Homo sapiens) (UniProt Q8NGS2)
T6 sequence (whole entry): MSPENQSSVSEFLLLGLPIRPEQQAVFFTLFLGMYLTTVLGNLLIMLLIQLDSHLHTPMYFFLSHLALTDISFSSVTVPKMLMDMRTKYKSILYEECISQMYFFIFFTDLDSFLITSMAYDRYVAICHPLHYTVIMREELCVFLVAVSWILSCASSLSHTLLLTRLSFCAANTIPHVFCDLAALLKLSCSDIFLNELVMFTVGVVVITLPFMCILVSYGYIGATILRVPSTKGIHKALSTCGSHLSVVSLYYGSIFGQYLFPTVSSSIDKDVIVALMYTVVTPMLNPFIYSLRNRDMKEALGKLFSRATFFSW
Procedure, shortened: as §1

OR1J4 (Homo sapiens) = biological target: T7, OR1J4 (Homo sapiens) (UniProt Q8NGS1)
T7 sequence (whole entry): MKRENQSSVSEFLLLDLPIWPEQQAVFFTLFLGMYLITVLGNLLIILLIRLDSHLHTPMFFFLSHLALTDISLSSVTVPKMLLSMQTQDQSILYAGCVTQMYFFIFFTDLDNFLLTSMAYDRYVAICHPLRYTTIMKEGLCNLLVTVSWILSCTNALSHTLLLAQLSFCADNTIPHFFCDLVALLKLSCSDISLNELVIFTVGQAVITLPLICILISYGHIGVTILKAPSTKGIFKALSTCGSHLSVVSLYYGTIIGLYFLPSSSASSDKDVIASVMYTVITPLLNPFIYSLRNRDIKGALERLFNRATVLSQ
Procedure, shortened: as §1

OR1K1 (Homo sapiens) = biological target: T8, OR1K1 (Homo sapiens) (UniProt Q8NGR3)
T8 sequence (whole entry): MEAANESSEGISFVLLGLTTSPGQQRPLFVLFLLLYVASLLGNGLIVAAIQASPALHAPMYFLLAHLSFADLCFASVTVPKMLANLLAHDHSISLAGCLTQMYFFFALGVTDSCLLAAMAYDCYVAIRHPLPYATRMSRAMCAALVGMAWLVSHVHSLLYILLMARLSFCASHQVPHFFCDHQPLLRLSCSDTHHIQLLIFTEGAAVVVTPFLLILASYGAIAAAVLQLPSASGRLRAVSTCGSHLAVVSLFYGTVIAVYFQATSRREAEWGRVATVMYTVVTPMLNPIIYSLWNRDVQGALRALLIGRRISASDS
Procedure, shortened: as §1

OR1L1 = test system: T9, OR1L1
T9 sequence (whole entry): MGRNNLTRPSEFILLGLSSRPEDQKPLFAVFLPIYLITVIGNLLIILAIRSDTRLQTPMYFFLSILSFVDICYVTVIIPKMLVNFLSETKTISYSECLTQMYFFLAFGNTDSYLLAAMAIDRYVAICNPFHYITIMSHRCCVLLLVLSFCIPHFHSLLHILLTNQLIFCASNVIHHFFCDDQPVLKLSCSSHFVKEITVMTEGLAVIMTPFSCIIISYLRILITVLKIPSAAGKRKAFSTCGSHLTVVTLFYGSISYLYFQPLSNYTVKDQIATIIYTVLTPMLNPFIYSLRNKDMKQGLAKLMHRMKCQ
Procedure, shortened: as §1

OR1L3 (Homo sapiens) = biological target: T10, OR1L3 (Homo sapiens) (UniProt Q8NH93)
T10 sequence (whole entry): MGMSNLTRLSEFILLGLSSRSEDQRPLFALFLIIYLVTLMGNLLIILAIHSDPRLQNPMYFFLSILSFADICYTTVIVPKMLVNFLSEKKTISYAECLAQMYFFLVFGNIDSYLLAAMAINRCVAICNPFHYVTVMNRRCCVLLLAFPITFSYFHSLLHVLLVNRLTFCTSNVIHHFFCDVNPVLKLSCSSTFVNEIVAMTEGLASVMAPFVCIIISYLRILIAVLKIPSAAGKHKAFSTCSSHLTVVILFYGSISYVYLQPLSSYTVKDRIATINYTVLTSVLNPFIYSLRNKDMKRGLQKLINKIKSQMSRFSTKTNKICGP
Procedure, shortened: as §1

OR1L4 (Homo sapiens) = biological target: T11, OR1L4 (Homo sapiens) (UniProt Q8NGR5)
T11 sequence (whole entry): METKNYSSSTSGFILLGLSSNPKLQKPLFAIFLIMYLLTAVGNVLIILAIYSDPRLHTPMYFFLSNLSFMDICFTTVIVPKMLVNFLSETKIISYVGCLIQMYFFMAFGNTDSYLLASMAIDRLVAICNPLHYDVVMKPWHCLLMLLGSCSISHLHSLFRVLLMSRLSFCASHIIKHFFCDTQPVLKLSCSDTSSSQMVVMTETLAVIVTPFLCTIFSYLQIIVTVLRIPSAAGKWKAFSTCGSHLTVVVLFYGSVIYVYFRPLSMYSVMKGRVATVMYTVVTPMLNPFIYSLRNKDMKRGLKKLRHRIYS
Procedure, shortened: as §1

OR1L4 = test system: T12, OR1L4
T12 sequence (whole entry): T11 sequence (whole entry) with G234R
Procedure, shortened: as §1

OR1L6 = test system: T13, OR1L6
T13 sequence (whole entry): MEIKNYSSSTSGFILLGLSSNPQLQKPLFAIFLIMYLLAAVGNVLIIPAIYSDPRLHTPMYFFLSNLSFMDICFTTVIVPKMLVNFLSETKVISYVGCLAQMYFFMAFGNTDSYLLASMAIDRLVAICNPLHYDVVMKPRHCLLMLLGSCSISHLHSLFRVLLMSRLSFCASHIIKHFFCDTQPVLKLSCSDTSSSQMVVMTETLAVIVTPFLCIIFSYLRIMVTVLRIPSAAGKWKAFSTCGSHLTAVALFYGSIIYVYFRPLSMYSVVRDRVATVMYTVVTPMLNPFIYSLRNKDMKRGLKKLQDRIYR
Procedure, shortened: as §1

OR1L8 (Homo sapiens) = biological target: T14, OR1L8 (Homo sapiens) (UniProt Q8NGR8)
T14 sequence (whole entry): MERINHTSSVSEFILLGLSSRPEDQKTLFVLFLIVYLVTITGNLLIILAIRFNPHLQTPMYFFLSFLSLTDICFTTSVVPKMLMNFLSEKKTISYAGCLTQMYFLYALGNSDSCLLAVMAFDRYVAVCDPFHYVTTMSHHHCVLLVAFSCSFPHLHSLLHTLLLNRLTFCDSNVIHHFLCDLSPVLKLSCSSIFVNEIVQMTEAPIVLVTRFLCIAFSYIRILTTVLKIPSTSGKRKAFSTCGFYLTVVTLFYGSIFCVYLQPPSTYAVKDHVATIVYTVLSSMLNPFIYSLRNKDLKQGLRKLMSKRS
Procedure, shortened: as §1

OR1L8 T27P R211P = test system: T15, OR1L8 T27P R211P
T15 sequence (whole entry): T14 sequence (whole entry) with T27P, R211P
Procedure, shortened: as §1

OR1M1 (Homo sapiens) = biological target: T16, OR1M1 (Homo sapiens) (UniProt Q8NGA1)
T16 sequence (whole entry): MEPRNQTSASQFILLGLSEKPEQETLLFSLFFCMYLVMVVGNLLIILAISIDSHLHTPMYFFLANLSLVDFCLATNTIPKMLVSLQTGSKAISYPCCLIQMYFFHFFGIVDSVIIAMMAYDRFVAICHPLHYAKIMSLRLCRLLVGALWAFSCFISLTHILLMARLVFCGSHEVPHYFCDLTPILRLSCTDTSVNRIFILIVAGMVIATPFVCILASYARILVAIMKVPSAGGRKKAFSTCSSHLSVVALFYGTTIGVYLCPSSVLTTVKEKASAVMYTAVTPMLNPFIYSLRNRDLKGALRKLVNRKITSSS
Procedure, shortened: as §1

OR1N1 (Homo sapiens) = biological target: T17, OR1N1 (Homo sapiens) (UniProt Q8NGS0)
T17 sequence (whole entry): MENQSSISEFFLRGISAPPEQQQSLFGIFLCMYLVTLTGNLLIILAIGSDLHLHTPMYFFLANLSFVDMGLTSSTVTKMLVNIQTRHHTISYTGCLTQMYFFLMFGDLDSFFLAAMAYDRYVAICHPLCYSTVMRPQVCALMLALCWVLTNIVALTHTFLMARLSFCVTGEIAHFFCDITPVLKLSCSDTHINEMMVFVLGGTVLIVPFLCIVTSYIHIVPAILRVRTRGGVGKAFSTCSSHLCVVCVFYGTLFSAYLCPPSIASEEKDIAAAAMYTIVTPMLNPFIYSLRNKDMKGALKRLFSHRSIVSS
Procedure, shortened: as §1

OR1N2 W37R = test system: T18, OR1N2 W37R
T18 sequence (whole entry): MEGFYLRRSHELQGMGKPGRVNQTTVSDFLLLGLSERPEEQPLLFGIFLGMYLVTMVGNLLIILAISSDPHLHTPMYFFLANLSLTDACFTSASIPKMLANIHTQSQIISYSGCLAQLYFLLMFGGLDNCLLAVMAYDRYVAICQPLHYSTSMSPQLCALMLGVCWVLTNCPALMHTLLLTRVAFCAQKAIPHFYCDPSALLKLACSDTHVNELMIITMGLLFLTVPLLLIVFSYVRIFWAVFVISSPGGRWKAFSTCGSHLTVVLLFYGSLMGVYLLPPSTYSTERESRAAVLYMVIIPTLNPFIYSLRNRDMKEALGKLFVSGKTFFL
Procedure, shortened: as §1

Measured: odorant receptor agonist call

CCC1OC(C)=C(O)C1=O (stereo not drawn)
inactive: OR1F12P (Homo sapiens) | OR1F1 | OR1G1 (Homo sapiens) | OR1I1 (Homo sapiens) | OR1J1 (Homo sapiens) | OR1J2 (Homo sapiens) | OR1J4 (Homo sapiens) | OR1K1 (Homo sapiens) | OR1L1 | OR1L3 (Homo sapiens) | OR1L4 (Homo sapiens) | OR1L4 | OR1L6 | OR1L8 (Homo sapiens) | OR1L8 T27P R211P | OR1M1 (Homo sapiens) | OR1N1 (Homo sapiens) | OR1N2 W37R
